Test results reported in ChEMBL document CHEMBL3421623 (J Med Chem, 2015).

Columns and labels:
Aromatase = target: T1, Aromatase (Homo sapiens, UniProt P11511); assay: Inhibition of human recombinant aromatase using 7-methoxy-trifluoromethylcoumarin as substrate assessed as formation of fluorescent metabolite after 30 mins by fluorescence assay; settings: for inhibition (INH): human, 0.5 h
T1 sequence (P11511 whole entry): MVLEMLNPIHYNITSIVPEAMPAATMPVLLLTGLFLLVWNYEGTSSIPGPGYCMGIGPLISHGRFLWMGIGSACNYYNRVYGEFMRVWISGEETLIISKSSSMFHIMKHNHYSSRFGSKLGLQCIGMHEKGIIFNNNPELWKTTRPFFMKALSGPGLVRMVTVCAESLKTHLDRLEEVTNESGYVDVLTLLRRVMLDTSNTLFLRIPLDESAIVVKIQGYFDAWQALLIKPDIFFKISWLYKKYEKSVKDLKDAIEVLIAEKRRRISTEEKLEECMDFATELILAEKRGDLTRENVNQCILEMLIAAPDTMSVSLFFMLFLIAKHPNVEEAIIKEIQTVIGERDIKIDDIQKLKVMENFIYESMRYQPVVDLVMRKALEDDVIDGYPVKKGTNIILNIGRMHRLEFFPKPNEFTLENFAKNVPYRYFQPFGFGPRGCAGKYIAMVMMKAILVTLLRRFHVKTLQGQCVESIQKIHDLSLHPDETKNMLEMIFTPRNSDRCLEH
Summary of the method: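 Recombinant human CYP19 with MFC substrate, converted to fluorescent HFC, in 0.1 M potassium phosphate pH 7.4. NADPH-regenerating mix (NADP⁺, MgCl₂, glucose-6-phosphate, G6PDH); compound prewarmed 10 min at 37 °C, then 30 min reaction stopped with Tris base in acetonitrile. Activity as % of vehicle control; IC50 from one-site competition fit; Ki from Lineweaver–Burk data by nonlinear regression.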

[1] = target: T2, Estrogen receptor (Homo sapiens) (UniProt P03372); assay: Displacement of fluorescein-labeled ES2 from human recombinant ERalpha receptor at 100000 nM after 2 hrs by fluorescence polarization assay
T2 sequence (whole entry): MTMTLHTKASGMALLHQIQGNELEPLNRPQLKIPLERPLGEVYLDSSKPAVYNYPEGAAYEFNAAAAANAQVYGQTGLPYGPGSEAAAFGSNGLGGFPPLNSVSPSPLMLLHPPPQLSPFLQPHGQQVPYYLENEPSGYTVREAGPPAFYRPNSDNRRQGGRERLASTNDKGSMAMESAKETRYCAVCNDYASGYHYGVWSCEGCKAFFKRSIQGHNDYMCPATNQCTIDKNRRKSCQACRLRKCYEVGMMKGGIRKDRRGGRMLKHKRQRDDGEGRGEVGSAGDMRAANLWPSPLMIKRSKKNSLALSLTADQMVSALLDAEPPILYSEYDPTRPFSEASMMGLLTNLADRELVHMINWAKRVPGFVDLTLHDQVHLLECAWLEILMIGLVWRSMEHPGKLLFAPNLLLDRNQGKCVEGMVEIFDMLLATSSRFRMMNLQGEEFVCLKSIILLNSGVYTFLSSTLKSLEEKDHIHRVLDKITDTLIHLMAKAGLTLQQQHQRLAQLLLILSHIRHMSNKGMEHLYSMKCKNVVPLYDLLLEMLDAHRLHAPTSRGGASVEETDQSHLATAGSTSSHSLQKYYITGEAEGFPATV
Summary of the method: (§1)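 Same ES2 fluorescence polarization setup: 9 nM ES2 with 30 nM ER-α or 20 nM ER-β, in phosphate/BGG buffer, 2 h in the dark. Each compound tested at a single 100000 nM and reported as percent ER competition versus vehicle control. Compounds were E/Z isomer mixtures (mostly 1:1). Mean of at least three experiments.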

Estrogen receptor beta [2] = target: T3, Estrogen receptor beta (Homo sapiens, UniProt Q92731); assay: Displacement of fluorescein-labeled ES2 from human recombinant ERbeta receptor at 100000 nM after 2 hrs by fluorescence polarization assay; summary of the method: as §1
Estrogen receptor beta [3] = target: T3, Estrogen receptor beta; assay: Displacement of fluorescein-labeled ES2 from human recombinant ERbeta receptor after 2 hrs by fluorescence polarization assay
Summary of the method: (§2)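 Fluorescence polarization competition. Compound in methanol or DMSO mixed with ES2 screening buffer (100 mM potassium phosphate, 100 μg/mL BGG, 0.02% NaN₃). Preformed complex added to final 9 nM ES2 with 30 nM ER-α or 20 nM ER-β. Polarization expressed as % of vehicle control; EC50 from one-site competition fit.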

[4] = target: T2, Estrogen receptor (Homo sapiens); assay: Antiestrogenic effect at estrogen receptor in human MCF7 cells assessed as inhibition of E2-induced progesterone receptor mRNA expression at 1000 nM after 24 hrs by real time quantitative PCR; format: cell-based; set-up: scale not given: the % may be the effect or the level left
Summary of the method: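 MCF-7 cells (10⁵/well) grown in MEM + 10% FBS at 37 °C, 5% CO₂, then preconditioned 72 h in charcoal-stripped FBS. Treated 24 h with 1 μM compound or vehicle (0.1% methanol) plus 10 nM E2 in MEM/10% charcoal-stripped FBS. PGR mRNA extracted after genomic DNA removal and quantified by qPCR (40 cycles, Ct). Reported as % of E2-alone expression (100%); 1 μM endoxifen as positive control.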

Estrogen receptor = target: T4, Estrogen receptor (Homo sapiens, UniProt P03372); assay: Displacement of fluorescein-labeled ES2 from human recombinant ERalpha receptor after 2 hrs by fluorescence polarization assay; summary of the method: as §2
T4 sequence (P03372 whole entry): T2 sequence (whole entry)

Cytochrome P450 2A6 = target: T5, Cytochrome P450 2A6 (Homo sapiens, UniProt P11509); assay: Inhibition of human recombinant CYP2A6 assessed as metabolism of coumarin to 7-hydroxycoumarin after 30 mins by fluorescence assay; format: ADME
T5 sequence (P11509 whole entry): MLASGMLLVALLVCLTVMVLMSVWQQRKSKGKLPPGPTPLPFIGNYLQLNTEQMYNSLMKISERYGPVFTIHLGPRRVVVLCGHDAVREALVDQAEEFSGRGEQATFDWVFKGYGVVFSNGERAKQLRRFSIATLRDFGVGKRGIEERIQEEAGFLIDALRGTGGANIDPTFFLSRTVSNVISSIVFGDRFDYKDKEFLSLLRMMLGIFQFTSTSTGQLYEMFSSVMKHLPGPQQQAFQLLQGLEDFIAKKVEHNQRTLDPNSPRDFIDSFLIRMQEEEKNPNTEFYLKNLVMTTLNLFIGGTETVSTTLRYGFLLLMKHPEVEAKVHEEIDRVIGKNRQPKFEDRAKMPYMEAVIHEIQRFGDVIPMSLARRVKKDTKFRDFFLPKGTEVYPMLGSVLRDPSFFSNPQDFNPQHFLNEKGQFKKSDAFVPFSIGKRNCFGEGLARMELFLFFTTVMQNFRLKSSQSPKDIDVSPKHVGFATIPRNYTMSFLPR

Cytochrome P450 1A2 = target: T6, Cytochrome P450 1A2 (Homo sapiens, UniProt P05177); assay: Inhibition of human recombinant CYP1A2 assessed as metabolism of 3-cyano-7-ethoxycoumarin after 30 mins by fluorescence assay; format: ADME
T6 sequence (P05177 whole entry): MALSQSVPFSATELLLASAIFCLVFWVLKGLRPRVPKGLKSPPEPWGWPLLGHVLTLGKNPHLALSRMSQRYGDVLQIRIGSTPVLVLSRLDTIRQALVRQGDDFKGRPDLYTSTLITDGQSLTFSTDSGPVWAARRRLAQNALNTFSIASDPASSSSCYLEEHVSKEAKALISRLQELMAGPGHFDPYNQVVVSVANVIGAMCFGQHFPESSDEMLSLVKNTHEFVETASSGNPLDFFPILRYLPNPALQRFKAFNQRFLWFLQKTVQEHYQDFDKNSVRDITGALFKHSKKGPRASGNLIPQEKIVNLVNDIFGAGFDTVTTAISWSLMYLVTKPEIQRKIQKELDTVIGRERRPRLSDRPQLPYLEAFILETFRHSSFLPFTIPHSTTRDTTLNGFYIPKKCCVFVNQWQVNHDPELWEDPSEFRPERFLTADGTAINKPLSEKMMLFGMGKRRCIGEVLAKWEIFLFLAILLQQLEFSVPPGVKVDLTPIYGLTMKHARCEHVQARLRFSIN

Cytochrome P450 2D6 = Cytochrome P450 2D6 (Homo sapiens, UniProt P10635); assay: Inhibition of human recombinant CYP2D6 after 30 mins by fluorescence assay; format: ADME
Cytochrome P450 3A5 = Cytochrome P450 3A5 (Homo sapiens, UniProt P20815); assay: Inhibition of human recombinant CYP3A5 assessed as metabolism of 7-benzyloxy-4-trifluoromethylcoumarin to HFC after 30 mins by fluorescence assay; format: ADME
Cytochrome P450 3A4 = Cytochrome P450 3A4 (Homo sapiens, UniProt P08684); assay: Inhibition of human recombinant CYP3A4 assessed as metabolism of 7-benzyloxy-4-trifluoromethylcoumarin to HFC after 30 mins by fluorescence assay; format: ADME
Sequence of Cytochrome P450 3A4 (P08684 whole entry): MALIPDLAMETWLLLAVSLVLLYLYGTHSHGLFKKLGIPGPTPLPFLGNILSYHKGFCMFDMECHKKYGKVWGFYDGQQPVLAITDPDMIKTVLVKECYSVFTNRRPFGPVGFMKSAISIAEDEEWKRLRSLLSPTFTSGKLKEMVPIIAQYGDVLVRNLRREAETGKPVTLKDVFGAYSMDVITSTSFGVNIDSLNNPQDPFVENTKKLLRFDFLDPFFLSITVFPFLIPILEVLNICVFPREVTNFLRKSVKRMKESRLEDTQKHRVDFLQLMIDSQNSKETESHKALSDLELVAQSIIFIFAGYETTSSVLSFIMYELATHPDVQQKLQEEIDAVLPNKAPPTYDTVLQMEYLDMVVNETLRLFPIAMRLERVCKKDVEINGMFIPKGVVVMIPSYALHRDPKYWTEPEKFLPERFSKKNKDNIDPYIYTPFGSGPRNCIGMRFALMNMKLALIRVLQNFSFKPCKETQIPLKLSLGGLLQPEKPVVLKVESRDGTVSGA

T3 sequence (Q92731 whole entry): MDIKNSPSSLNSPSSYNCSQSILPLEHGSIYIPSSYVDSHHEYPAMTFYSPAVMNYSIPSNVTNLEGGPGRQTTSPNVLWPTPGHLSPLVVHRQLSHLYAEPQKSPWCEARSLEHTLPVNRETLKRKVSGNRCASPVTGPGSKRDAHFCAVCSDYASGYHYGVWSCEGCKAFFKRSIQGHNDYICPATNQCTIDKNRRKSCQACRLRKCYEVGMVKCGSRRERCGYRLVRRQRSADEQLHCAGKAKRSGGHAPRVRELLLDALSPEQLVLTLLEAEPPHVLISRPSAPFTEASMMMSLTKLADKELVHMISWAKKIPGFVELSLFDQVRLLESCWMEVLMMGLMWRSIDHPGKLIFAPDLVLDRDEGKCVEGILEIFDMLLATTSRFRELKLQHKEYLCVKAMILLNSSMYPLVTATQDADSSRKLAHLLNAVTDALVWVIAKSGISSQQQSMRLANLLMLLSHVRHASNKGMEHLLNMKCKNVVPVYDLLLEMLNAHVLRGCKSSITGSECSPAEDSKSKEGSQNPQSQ
Sequence of Cytochrome P450 2D6 (P10635 whole entry): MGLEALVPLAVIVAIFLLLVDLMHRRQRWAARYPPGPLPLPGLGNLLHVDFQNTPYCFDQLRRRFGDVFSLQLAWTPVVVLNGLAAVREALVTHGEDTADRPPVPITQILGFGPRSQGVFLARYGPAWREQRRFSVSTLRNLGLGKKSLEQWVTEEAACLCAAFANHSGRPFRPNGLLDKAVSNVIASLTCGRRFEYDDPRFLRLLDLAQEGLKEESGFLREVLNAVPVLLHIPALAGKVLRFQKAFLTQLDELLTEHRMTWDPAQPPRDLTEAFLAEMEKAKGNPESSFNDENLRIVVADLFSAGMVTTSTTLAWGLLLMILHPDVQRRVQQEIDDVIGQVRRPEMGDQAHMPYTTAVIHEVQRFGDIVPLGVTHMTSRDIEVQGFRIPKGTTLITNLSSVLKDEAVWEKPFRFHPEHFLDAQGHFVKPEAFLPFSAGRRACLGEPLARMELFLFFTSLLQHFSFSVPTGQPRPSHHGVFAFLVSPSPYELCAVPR
Sequence of Cytochrome P450 3A5 (P20815 whole entry): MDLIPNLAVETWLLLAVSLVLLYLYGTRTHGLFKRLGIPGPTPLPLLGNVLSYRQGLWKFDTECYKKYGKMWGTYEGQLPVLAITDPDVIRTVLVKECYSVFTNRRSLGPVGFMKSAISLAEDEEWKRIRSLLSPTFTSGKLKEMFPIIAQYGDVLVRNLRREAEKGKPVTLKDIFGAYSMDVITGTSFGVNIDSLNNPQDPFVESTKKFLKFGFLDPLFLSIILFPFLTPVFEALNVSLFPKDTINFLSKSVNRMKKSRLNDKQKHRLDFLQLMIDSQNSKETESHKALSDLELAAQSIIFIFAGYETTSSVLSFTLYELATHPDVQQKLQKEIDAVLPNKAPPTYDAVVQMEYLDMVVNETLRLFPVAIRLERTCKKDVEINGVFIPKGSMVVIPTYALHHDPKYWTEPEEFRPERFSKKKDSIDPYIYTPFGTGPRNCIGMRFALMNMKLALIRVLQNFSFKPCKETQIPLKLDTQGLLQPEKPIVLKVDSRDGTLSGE

Structure (SMILES)	IC50 (Aromatase) [nM]	Activity [1] [%]	Activity (Estrogen receptor beta [2]) [%]	EC50 (Estrogen receptor beta [3]) [nM]	Activity [4] [%]	EC50 (Estrogen receptor) [nM]	further results
NCCOc1ccc(/C(=C(\Cn2ccnc2)c2ccccc2)c2ccc(O)cc2)cc1 (mixture of isomers)	16.9	59	74	–	–	–	–
CC/C(=C(/c1ccc(O)cc1)c1ccc(OCCBr)cc1)c1ccccc1 (mixture of isomers)	–	60	60	–	–	–	inhibition (INH) (Aromatase): 20%
CC/C(=C(/c1ccc(O)cc1)c1ccc(OCCN)cc1)c1ccc(F)cc1 (mixture of isomers)	1020	–	–	49.2	42	87.8	–
CC/C(=C(/c1ccccc1)c1ccc(OCCN)cc1)c1ccccc1 (mixture of isomers)	913	0	0	–	–	–	–
CC/C(=C(/c1ccc(N)cc1)c1ccc(OCCN)cc1)c1ccc(O)cc1 (mixture of isomers)	48.1	–	–	49.9	–	144	–
NCCOc1ccc(C(=C(c2ccccc2)c2ccccc2)c2ccc(O)cc2)cc1	1930	–	–	478	–	653	–
CC/C(=C(/c1ccc(O)cc1)c1ccc(OCCN)cc1)c1ccccc1 (mixture of isomers)	–	–	–	–	32	–	IC50 (Cytochrome P450 2A6): 6370 nM; Ki (Cytochrome P450 2A6): 2180 nM; IC50 (Cytochrome P450 1A2): 207 nM; Ki (Cytochrome P450 2D6): Not Active; inhibition (INH) (Cytochrome P450 2D6; human, recombinant enzyme, 0.5 h): Not Active; IC50 (Cytochrome P450 3A5): 723 nM; Ki (Cytochrome P450 3A5): 829 nM; IC50 (Cytochrome P450 3A4): 285 nM; Ki (Cytochrome P450 3A4): 375 nM
CC/C(=C(/c1ccc(O)cc1)c1ccc(CCCN)cc1)c1ccc(O)cc1 (mixture of isomers)	491	–	–	293	6	1920	–
CC/C(=C(/c1ccc(O)cc1)c1ccc(CCCN)cc1)c1ccccc1 (mixture of isomers)	7340	–	–	13.3	16	27.1	–
C/C(=C(/c1ccc(O)cc1)c1ccc(OCCN)cc1)c1ccccc1 (mixture of isomers)	337	–	–	27.8	–	675	–
NCCOc1ccc(/C(=C(\Cn2cnnc2)c2ccccc2)c2ccc(O)cc2)cc1	699	–	–	57.5	44	176	–
NCCOc1ccc(/C(=C(\Cn2cncn2)c2ccccc2)c2ccc(O)cc2)cc1 (mixture of isomers)	174	–	–	519	47	290	–
CCC/C(=C(/c1ccc(O)cc1)c1ccc(OCCN)cc1)c1ccccc1 (mixture of isomers)	261	–	–	36.5	–	384	–
N#CC/C(=C(/c1ccc(O)cc1)c1ccc(OCCN)cc1)c1ccccc1 (mixture of isomers)	48.9	48	64	–	–	–	–
NCCOc1ccc(/C(=C(\CCCl)c2ccccc2)c2ccc(O)cc2)cc1 (mixture of isomers)	143	–	–	52	–	265	–
CCC(CC)=C(c1ccc(O)cc1)c1ccc(OCCN)cc1	1320	–	–	202	–	277	–
CC/C(=C(/c1ccc(O)cc1)c1ccc(OCCCl)cc1)c1ccccc1 (mixture of isomers)	–	62	40	–	–	–	inhibition (INH) (Aromatase): 27%
NCCOc1ccc(/C(=C/c2ccccc2)c2ccc(O)cc2)cc1 (mixture of isomers)	6290	–	–	19.5	–	1050	–
NCCOc1ccc(/C(=C2\CCc3ccccc32)c2ccc(O)cc2)cc1 (mixture of isomers)	493	–	–	1350	–	3180	–
CC/C(=C(/c1ccc(N)cc1)c1ccc(OCCN)cc1)c1ccccc1 (mixture of isomers)	53.1	–	–	182	–	274	–
CC/C(=C(/c1ccc(O)cc1)c1ccc(OCCO)cc1)c1ccccc1 (mixture of isomers)	30500	62	56	–	–	–	–
CC(C)/C(=C(/c1ccc(O)cc1)c1ccc(OCCN)cc1)c1ccccc1 (mixture of isomers)	328	54	68	–	–	–	–
CC/C(=C(/c1ccc(O)cc1)c1ccc(OCC(=O)O)cc1)c1ccccc1 (mixture of isomers)	3680	55	57	–	–	–	–
CC/C(=C(/c1ccc(O)cc1)c1ccc(OCCCN)cc1)c1ccccc1 (mixture of isomers)	1240	–	–	21.3	33	21.3	–
NCCOc1ccc(/C(=C(/Cn2cnnc2)c2ccccc2)c2ccc(O)cc2)cc1	715	–	–	47.7	47	56.5	–
